Article PMC2975463 (Biochemistry, 2009)
“Also recorded” adds a separate entry of the source. Read-outs that look alike come from different tables or passages of the source.

Legend:
Oxidation = assay type: in vitro ADME, rat; details: for enzymatic oxidation in rat liver cytosol: result in words
In short: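 Rat liver cytosol (5 mg/mL) with varied base-adduct concentrations and 0.4% DMSO, prewarmed 5 min at 37 °C, then started with substrate. Etheno-guanine bases: 0.1 M NaOH stocks, 0.8 M potassium phosphate pH 7.6, extracts in 0.1 M NaOH, HPLC-UV at 285 nm. Heptanone base: DMSO stock, room-temperature setup, UV at 300 nm. Km and vmax came from nonlinear one-site binding fits.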

[1] = oxidation in rat liver cytosol; cited from earlier work
[2] = target: T1, xanthine oxidoreductase (XOR) (Rattus norvegicus, UniProt P22985); test: Effect of XOR and AO inhibitors on 1,N^2-ε-Gua oxidation in rat liver cytosol; assay type: biochemical; details: result in words
T1 sequence (P22985 whole entry): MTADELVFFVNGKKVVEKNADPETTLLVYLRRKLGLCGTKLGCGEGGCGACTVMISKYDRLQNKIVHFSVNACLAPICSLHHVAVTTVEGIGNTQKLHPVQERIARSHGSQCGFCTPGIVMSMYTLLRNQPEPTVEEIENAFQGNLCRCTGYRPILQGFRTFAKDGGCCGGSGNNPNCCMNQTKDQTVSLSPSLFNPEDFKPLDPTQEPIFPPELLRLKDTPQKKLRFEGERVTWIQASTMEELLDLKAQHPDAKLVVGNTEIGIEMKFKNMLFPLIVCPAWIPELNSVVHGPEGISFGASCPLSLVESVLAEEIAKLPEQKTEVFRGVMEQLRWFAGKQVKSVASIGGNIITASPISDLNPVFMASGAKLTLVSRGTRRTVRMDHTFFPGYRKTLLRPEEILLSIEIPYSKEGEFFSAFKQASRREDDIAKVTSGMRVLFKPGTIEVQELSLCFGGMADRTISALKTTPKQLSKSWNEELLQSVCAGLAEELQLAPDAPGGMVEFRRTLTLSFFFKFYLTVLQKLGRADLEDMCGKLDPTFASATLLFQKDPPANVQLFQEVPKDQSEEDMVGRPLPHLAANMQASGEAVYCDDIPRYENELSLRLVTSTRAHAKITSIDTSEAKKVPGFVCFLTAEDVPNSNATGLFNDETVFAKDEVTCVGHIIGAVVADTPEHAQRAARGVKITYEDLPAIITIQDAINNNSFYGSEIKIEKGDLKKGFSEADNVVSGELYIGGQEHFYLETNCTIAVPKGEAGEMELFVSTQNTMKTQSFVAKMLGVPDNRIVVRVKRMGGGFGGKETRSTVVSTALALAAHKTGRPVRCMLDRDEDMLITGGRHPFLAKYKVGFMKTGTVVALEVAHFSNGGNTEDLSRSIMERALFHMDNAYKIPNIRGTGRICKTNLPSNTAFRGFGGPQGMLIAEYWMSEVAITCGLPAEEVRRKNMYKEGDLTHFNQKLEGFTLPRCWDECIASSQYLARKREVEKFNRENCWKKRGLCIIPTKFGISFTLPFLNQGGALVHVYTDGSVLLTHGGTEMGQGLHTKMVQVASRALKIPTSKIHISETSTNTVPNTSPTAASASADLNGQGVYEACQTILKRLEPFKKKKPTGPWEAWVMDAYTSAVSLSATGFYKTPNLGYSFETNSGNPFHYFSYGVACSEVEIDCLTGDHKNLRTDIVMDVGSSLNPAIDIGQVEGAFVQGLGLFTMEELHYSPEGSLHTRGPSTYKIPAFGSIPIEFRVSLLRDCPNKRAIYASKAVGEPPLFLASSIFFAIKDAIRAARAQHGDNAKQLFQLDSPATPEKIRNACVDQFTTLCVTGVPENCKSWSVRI
In short: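 Rat liver cytosol (5 mg/mL final) in 0.8 M potassium phosphate (pH 7.6) with 0.4% DMSO. Substrate stock was in 0.1 M NaOH; 84 μM substrate was used with increasing inhibitor concentrations. Mixes were prepared on ice, equilibrated 5 min at 37 °C, and started by adding substrate. Extracts were taken up in 0.1 M NaOH for reversed-phase HPLC-UV (285 nm). IC50 was fitted by nonlinear regression (one-site competition).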

[3] = target: T1, xanthine oxidoreductase (XOR); assay type: biochemical; details: co-incubation in rat liver cytosol, result in words
In short: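 Rat liver cytosol (5 mg/mL final) in 0.1 M potassium phosphate (pH 7.4) with 0.4% DMSO, co-incubated with inhibitors. Substrate stock was in DMSO, and mixes were prepared at room temperature. Reactions were equilibrated 5 min at 37 °C and started by adding substrate. Extracts were dissolved in methanol for C18 HPLC (formic acid water/methanol gradient) with UV at 300 nm.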

[4] = target: T2, purine nucleoside phosphorylase (PNP) (Homo sapiens, UniProt P00491); test: Incubations of 1,N^6-ε-dA and dIno with purified human PNP; assay type: biochemical; details: dIno versus 1,N^6-ε-dA
T2 sequence (P00491 1-289): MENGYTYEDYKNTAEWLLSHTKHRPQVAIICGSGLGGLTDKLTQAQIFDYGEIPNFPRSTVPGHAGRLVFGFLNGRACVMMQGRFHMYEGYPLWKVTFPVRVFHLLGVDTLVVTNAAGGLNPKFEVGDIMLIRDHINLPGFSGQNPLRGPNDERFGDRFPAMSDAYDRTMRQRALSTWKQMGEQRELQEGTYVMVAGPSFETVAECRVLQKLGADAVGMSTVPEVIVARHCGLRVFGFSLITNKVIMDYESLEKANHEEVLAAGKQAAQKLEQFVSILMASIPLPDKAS

[5] = target: Bovine XO from buttermilk (Bos taurus, UniProt P80457); test: Oxidation of 1,N^2-ε-Gua with purified XO; assay type: biochemical; details: for oxidation by purified bovine XO: result in words
Bovine XO from buttermilk, sequence (P80457 whole entry): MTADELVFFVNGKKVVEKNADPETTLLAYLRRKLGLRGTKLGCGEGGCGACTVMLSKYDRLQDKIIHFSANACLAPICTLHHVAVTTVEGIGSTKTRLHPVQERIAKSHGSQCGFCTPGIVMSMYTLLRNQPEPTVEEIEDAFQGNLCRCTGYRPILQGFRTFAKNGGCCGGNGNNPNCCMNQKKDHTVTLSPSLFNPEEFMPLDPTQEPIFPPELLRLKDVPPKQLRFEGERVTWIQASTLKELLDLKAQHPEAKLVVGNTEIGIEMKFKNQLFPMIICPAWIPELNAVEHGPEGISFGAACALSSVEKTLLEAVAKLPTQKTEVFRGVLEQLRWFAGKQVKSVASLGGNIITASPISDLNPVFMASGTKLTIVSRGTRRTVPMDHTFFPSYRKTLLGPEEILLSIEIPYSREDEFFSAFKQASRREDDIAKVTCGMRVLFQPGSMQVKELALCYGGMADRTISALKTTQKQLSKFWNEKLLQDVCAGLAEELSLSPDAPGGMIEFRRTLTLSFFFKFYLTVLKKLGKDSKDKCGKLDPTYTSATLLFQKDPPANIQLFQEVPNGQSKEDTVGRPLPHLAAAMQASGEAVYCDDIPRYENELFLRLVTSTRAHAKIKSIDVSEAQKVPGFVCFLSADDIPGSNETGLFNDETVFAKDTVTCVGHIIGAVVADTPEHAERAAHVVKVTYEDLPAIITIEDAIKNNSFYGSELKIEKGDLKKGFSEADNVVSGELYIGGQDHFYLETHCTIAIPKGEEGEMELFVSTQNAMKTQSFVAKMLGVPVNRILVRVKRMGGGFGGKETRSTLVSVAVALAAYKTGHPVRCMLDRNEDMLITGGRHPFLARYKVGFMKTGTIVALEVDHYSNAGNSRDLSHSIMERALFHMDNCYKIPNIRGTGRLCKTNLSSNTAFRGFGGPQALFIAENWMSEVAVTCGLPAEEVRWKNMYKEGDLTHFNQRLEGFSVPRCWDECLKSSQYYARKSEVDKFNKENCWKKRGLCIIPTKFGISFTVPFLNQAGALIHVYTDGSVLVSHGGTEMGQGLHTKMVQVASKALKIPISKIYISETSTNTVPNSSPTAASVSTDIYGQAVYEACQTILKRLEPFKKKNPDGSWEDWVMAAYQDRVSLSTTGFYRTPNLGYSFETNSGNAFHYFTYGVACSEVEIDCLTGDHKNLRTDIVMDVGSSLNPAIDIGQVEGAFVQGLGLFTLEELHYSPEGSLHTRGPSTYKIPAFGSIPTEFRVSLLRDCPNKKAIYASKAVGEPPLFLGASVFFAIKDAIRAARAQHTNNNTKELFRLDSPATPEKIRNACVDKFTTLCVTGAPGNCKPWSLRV

[6] = Glycolytic cleavage of 2′-deoxynucleoside adducts in rat liver cytosol; assay type: in vitro ADME; details: result in words
In short: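 Reactions (ice-prepared) contained 5 mg/mL rat liver cytosol, varied adduct concentrations, 0.4% DMSO and 0.1 M potassium phosphate pH 7.4. One etheno-deoxyadenosine adduct was also run in 0.1 M Tris-HCl pH 7.4 without inorganic phosphate. After 5 min at 37 °C, substrate was added to start. Ice-cold methanol stopped reactions; samples were centrifuged at 200000g for 30 min. Supernatants went to reversed-phase HPLC-UV for base formation.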

## 1,N^6-ethenoadenine [1,N^6-ε-Ade]
Oxidation
  enzymatic oxidation in rat liver cytosol: neither was found to be oxidized

## O=c1ccn2c(=O)c3[nH]cnc3nc2[nH]1 [6-oxo-M1G]
[1]
  Km: 210 µM
  vmax: 257 nmol/min/mg

## Oc1ncnc2[nH]ncc12 [allopurinol]
[2]
  inhibition of 1,N^2-ε-Gua metabolite production: inhibited; also recorded: complete inhibition
[3]
  inhibition of heptanone-1,N^2-ε-Gua oxidation: inhibited oxidation

## OC[C@H]1O[C@@H](n2cnc3c(O)ncnc32)C[C@@H]1O [dIno, 2′-deoxyinosine]
[4]
  efficiency of turnover relative to 1,N^6-ε-dA: approximately 57 fold

## 3,N^4-ethenocytosine [3,N^4-ε-Cyt]
Oxidation
  enzymatic oxidation in rat liver cytosol: neither was found to be oxidized

## O=c1nc2[nH]ccn2c2nc[nH]c12 [N^2,3-ε-Gua, N^2,3-ethenoguanine]
Oxidation
  enzymatic oxidation in rat liver cytosol: did not result in oxidative metabolism
[5]
  oxidation by purified bovine XO: did not result in oxidative metabolism

## 7-(2-oxoheptyl)-1,N^2-ethenoguanine [heptanone-1,N^2-ε-Gua]
Oxidation
  enzymatic oxidation in rat liver cytosol: substrates for enzymatic oxidation

## O=c1c2[nH]cnc2nc2[nH]ccn12 [1,N^2-ε-Gua, 1,N^2-ethenoguanine]
Oxidation; oxidation in rat liver cytosol, unit of the text
  vmax: 105 pmol/min/mg
Oxidation; oxidation of substrate in rat liver cytosol, unit of Table 1
  vmax: 105000 pmol/min/mg
Oxidation; rat, rat liver cytosol, pH 7.6
  Km: 84 µM
Oxidation
  enzymatic oxidation in rat liver cytosol: substrates for enzymatic oxidation
[5]; consumption of 1,N^2-ε-Gua by XOR purified from bovine milk, Figure 3 legend
  vmax: 10.1 μmol min^−1 (mg of XOR)^−1
[5]; consumption of 1,N^2-ε-Gua by purified bovine XO
  vmax: 10.1 μmol min^−1 (mg of XO)^−1
[5]
  oxidation by purified bovine XO: readily consumed

## O=c1c2[nH]cnc2nc2n1CCCN2 [PGua, 1,N^2-propanoguanine]
Oxidation
  enzymatic oxidation in rat liver cytosol: not oxidized

## OC[C@H]1O[C@@H](n2cnc3c2ncn2ccnc32)[C@H](O)[C@@H]1O [1,N^6-ε-adenosine]
[6]
  glycolytic cleavage in rat liver cytosol: Identical observations
